CHRM4 agonist – human M4 muscarinic receptor agonists, primary screen, CHO-K1 cells, Fluo-8 calcium fluorescence; activation, % at 3 µM; Muscarinic acetylcholine receptor M4 (Homo sapiens), P08173; CHO-K1 hM4/Gqi5; vehicle 0%, full acetylcholine response 100%; 360,000 tested, 0.14% active;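 active = activation above the run mean over all test wells plus 3 SD, cut at about 32% in these data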;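 also: peak over basal fluorescence ratio per well then scaled between controls; 0% = DMSO wells and 100% = acetylcholine at EC100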
M5 ag – human M5 muscarinic receptor agonists, primary screen, CHO-K1 cells, Fluo-8 calcium fluorescence | Muscarinic acetylcholine receptor M5 (Homo sapiens), P08912 | CHO-K1 hM5 cells; 0% DMSO wells, 100% maximal acetylcholine response | activation, % at 3 µM | 360,000 tested, 0.19% active | AID 624037, 2012;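 active = activation above the run's mean over test compounds plus 3 SD, cut at about 23% in these data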;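 also: signal is peak over basal fluorescence ratio across the kinetic read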
Target sequence (P08912 whole entry, looked up): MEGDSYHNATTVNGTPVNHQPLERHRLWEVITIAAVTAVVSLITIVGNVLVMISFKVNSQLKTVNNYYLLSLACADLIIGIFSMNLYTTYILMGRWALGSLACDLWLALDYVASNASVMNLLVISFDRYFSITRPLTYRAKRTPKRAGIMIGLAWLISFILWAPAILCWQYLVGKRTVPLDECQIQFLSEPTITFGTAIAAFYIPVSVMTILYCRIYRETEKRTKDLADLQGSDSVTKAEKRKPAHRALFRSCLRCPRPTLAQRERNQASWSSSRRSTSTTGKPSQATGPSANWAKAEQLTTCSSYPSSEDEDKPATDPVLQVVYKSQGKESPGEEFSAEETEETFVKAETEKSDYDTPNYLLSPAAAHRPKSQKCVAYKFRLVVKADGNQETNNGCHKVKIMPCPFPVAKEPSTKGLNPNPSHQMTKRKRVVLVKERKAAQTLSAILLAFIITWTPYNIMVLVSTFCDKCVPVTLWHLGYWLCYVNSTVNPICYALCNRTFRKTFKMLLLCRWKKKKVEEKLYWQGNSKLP
CHRM4 antagonist – human M4 muscarinic receptor antagonists, primary screen, CHO cells, Fluo-8 calcium fluorescence. CHO-hM4 cells, ACh EC80. inhibition, % at 3 µM. 360,000 tested, 0.73% active;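 active = inhibition above its plate's cutoff, the mean inhibition of sample wells plus 3 SD, cut at about 27% in these data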;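 also: 0% = acetylcholine EC80 with DMSO and 100% = DMSO without agonist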
CHRM5 antagonist – human M5 muscarinic receptor antagonists, primary screen, CHO cells, Fluo-8 calcium fluorescence; 360,000 tested, 0.59% active; CHO-hM5 cells, ACh EC80; inhibition, % at 3 µM; Muscarinic acetylcholine receptor M5 (Homo sapiens), P08912;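 active = inhibition above a per-plate cutoff, the mean of that plate's test compounds plus 3 SD, cut at about 27% in these data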;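 also: 0% = acetylcholine EC80 with DMSO and 100% = DMSO without agonist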
CHRM5 PAM – human M5 muscarinic receptor positive allosteric modulators, primary screen, CHO-K1 cells, Fluo-8 calcium fluorescence; Muscarinic acetylcholine receptor M5 (Homo sapiens), P08912; CHO-K1 hM5, ACh EC20 PAM; 0% = ACh EC20, 100% = ACh EC100; activation, % at 3 µM; 360,000 tested, 0.3% active;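 active = activation above the run cutoff, the mean activation of all test compounds plus 3 SD, cut at about 18% in these data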
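system = human M5 receptor in CHO-K1 cells | reagent = EC20 acetylcholine as agonist stimulus | compound dosing = single-point, 3 µM nominal | incubation = Fluo-8 loading 80 min at 37 °C plus 30 min room temperature | detection = Fluo-8 calcium dye fluorescence, kinetic read | benchmarks = low control EC20 acetylcholine (0%), high control EC100 acetylcholine (100%)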
CHRM4 PAM – human M4 muscarinic receptor positive allosteric modulators, primary screen, CHO-K1 cells, Fluo-8 calcium fluorescence | CHO-K1 hM4/Gqi5, ACh EC20; 0% = ACh EC20, 100% = maximal ACh | activation, % at 3 µM | 360,000 tested, 0.4% active;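 active = activation above its plate's cutoff, the mean activation of sample wells plus 3 SD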
The depositor's hits bear a star; ! = not confirmed by another sample. Most compounds without a hit are left out; they make up all but 1.8% or so of the library.

SMILES | CHRM4 agonist | M5 ag | CHRM4 antagonist | CHRM5 antagonist | CHRM5 PAM | CHRM4 PAM
c1ccc(-c2cc(-c3ccccc3)[n+](-c3ccccc3)c(-c3ccccc3)c2)cc1 | 10.9 | -11.8 | 73.3* | 48.2* | -31.0 | -41.2
CCOC(=O)C(O)(c1ccc(NC(=O)NC)cc1)C(F)(F)F (stereo not drawn) | 0.9 | 5.4 | -3.0 | 0.2 | 0.8 | -3.4
CN(C)c1ccc(/C=C/[N+](=O)[O-])cc1 | 10.1 | 34.8* | 10.8 | 54.9* | -7.7 | 1.1
CN(C)CCSC1c2ccccc2CSc2ccccc21 (stereo not drawn) | 5.1 | -21.4 | 98.3* | 98.9* | -31.8 | -17.0
COc1ccccc1Sc1ccccc1CC(C)N (stereo not drawn) | 9.8 | -5.0 | 8.1 | 8.0 | 2.1 | 8.9
O=c1[nH]c2ccccc2n1C1CCN(C(c2nnnn2Cc2ccccc2)C2CC2)CC1 (stereo not drawn) | 24.2 | 13.6 | 28.7* | 23.7 | -18.2 | -13.3
O=c1[nH]c2ccccc2n1C1CCN(C(c2ccccc2)c2nnnn2-c2ccc3c(c2)OCCO3)CC1 (stereo not drawn) | 21.1 | 1.5 | 34.0* | 15.1 | -15.3 | -5.9
CCCCCCCCCCCCCCCC[N+](C)(C)C | 0.6 | -1.6 | 29.9* | 38.3* | -18.5 | -15.5
COc1cc(C(=O)OC2C[C@H]3CC[C@@H](C2)N3)ccc1O (stereo partly drawn) | 0.5 | -8.3 | 38.2* | 2.4 | -7.7 | -15.6
CN1C2CCC1CC(OC(=O)c1ccc(Cl)cc1)C2 (stereo not drawn) | 2.1 | -11.7 | 21.3 | 31.8* | -14.8 | -11.3
O=C1NC(=O)C2(CCCC2)C(=O)N1 | 0.6 | 0.7 | 3.2 | 10.3 | 3.1 | 4.9
C=CCn1c(O)c(C(C)=NCCCn2ccnc2)c(=O)[nH]c1=O | 0.2 | 3.5 | 8.9 | 4.5 | -3.2 | 2.2
O=C1NCN(c2ccccc2)C12CCNCC2 | 0.8 | -3.6 | -5.0 | -1.1 | 0.4 | 9.7
CC(C)N(CCC(C(N)=O)(c1ccccc1)c1ccccn1)C(C)C (stereo not drawn) | 0.1 | -1.5 | 21.7 | 38.8*! | -18.2 | -15.9
O=C(COc1ccc(Cl)cc1)N(c1ccccc1Cl)C1CN2CCC1CC2 (stereo not drawn) | 6.0 | -19.0 | 10.8 | 12.2 | -31.5 | -38.6
CN1CCN(Cc2ccccc2Sc2ccccc2)CC1 | 7.0 | -5.1 | 95.0* | 98.8* | -19.8 | -38.4
CC1(C)C[C@H]2C=C(C=O)[C@]3(C=O)C[C@]3(C)[C@H]2C1 | 3.1 | 7.9 | 35.2* | -3.4 | 13.2 | -12.8
CC(c1ccccc1)[n+]1ccccc1 (stereo not drawn) | 1.5 | -8.5 | 1.2 | 0.6 | 5.5 | 0.2
COc1ccc(CCN)cc1OC | -0.2 | 0.8 | 7.9 | 5.2 | -4.1 | -6.6
O=C(Nc1ccc(Cl)cc1)O/N=C(\c1ccccc1)c1ccccn1 | 7.7 | 3.7 | 12.9 | 33.3* | -12.4 | -20.1
Cc1cc(N(CCCl)CCCl)ccc1/C=N/N=C(\N)c1cnccn1 | 3.8 | -5.2 | -10.3 | 7.6 | -6.9 | -9.4
CCOc1ccc(C(=O)OC2CC3CCC(C2)N3C)cc1 (stereo not drawn) | 0.8 | -10.6 | 3.7 | 12.1 | -21.3 | -0.9
Cc1nc2ccc(Cl)cc2c(=O)n1-c1ccccc1Cl | 0.0 | -0.8 | 4.8 | 3.7 | -3.8 | -4.1
COC(=O)C1=C(c2ccc3ccccc3c2)C[C@@H]2CC[C@H]1N2C | 2.2 | -12.5 | 1.9 | 5.9 | -4.7 | 1.6
Clc1cc(Cl)cc(NC2=NCCS2)c1 | 1.3 | -2.9 | -2.6 | -0.7 | 2.4 | -3.5
SMILES | CHRM4 agonist | M5 ag | CHRM4 antagonist | CHRM5 antagonist | CHRM5 PAM | CHRM4 PAM
COc1cc(Br)cc(CN2CCN(C)CC2)c1O | 0.7 | -6.3 | 41.0* | 9.8 | -19.8 | -14.4
O=[N+]([O-])c1cc(Cl)c(O)c(-[n+]2c(-c3ccccc3)cc(-c3ccccc3)cc2-c2ccccc2)c1 | 1.1 | 0.7 | 0.6 | -2.4 | -1.3 | -2.2
CC(Cc1ccccc1Sc1ccccc1O)N(C)C (stereo not drawn) | 8.9 | -2.9 | 81.7* | 99.5* | -21.5 | -25.3
CCOC(=O)c1ccccc1C(=O)OCC | 0.4 | -0.1 | -2.5 | -9.7 | 3.3 | -1.7
C[N+]12CCC(CC1)C(C(O)(c1cccc(Cl)c1)c1cccc(Cl)c1)C2 (stereo not drawn) | 0.3 | -20.0 | 87.3* | 73.9* | -29.7 | -14.7
CN1C2CCC1CC(OC(=O)c1ccc(Cl)cc1)(C(=O)O)C2 (stereo not drawn) | 1.1 | -2.9 | 16.0 | -2.7 | 5.2 | 28.8*
Cn1cc(C(=O)c2ccccc2)c2ccccc21 | 0.0 | 30.8* | -3.2 | -2.8 | -11.2 | 2.3
CC(Cc1ccccc1Sc1ccc(O)cc1)N(C)C (stereo not drawn) | 4.4 | -5.5 | 41.5* | 90.8* | -21.4 | -20.0
CC1NCCC2(O)CCCCC12 (stereo not drawn) | 0.9 | 0.2 | -8.6 | 11.2 | 6.5 | 8.4
COc1cc(/C=C/c2nc3ccccc3c(=O)n2-c2ccc(O)cc2)ccc1O | 21.9 | 3.2 | 28.7* | 25.0 | -11.5 | -11.9
CN1C2c3ccccc3C3C4c5ccccc5C(C31)C(C2[N+](=O)[O-])N4C (stereo not drawn) | -0.8 | -5.3 | -7.6 | 6.2 | -0.4 | -2.1
CON(C)C(=O)Nc1ccc(Cl)cc1 | 2.2 | 0.2 | 1.9 | -2.8 | 5.0 | 16.5
COc1ccc(-n2nnnc2C(c2cccc(OC)c2OC)N2CCC(n3c(=O)[nH]c4ccccc43)CC2)cc1 (stereo not drawn) | 17.5 | 15.1 | 17.6 | 8.8 | -16.3 | -8.4
C[n+]1c(-c2ccccc2)cc(-c2ccc(Cl)cc2)cc1-c1ccccc1 | 2.1 | -8.8 | 0.6 | 6.6 | 1.4 | -1.9
COC(=O)C1=C(c2ccc(OC)c(OC)c2)C[C@@H]2CC[C@H]1N2C(=O)NCc1cccc2ccccc12 | 2.7 | -5.8 | 0.5 | 5.2 | -2.1 | 10.8

Screening results: PubChem BioAssay, The Scripps Research Institute Molecular Screening Center
